Calls of active or inactive are those of the source.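 How the source made its calls: active means peak KCNK3 inhibition above a set limit at some dose, plus a fitted dose-response curve; inactive means no KCNK3 inhibition, or no dose-response curve.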
Molecular target: Potassium channel subfamily K member 3 (Rattus norvegicus) (UniProt O54912)
Assay: KCNK3 off-target potassium flux block – cell-based, FluxOR thallium flux, CRC set 2, selectivity assay for KCNK9 inhibitor project, SAR follow-up (AID 623912)
Settings: KCNK3-expressing cells, FluxOR thallium flux fluorescence; for flux ratio, lower = inhibition: at 3 µM (top of the series)
Method in brief: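 read-out basis = IC50 from normalized flux signal | assay system = induced KCNK3-expressing CHO cells | probe or stimulus = Tl+/K+ sulfate stimulus buffer (5x stock) | times = dye 90 min, compound 20 min, both room temperature | signal = thallium flux fluorescence with FluxOR thallium-sensitive dye, kinetic reading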

Chain of Potassium channel subfamily K member 3 (Rattus norvegicus) (O54912 whole entry, looked up): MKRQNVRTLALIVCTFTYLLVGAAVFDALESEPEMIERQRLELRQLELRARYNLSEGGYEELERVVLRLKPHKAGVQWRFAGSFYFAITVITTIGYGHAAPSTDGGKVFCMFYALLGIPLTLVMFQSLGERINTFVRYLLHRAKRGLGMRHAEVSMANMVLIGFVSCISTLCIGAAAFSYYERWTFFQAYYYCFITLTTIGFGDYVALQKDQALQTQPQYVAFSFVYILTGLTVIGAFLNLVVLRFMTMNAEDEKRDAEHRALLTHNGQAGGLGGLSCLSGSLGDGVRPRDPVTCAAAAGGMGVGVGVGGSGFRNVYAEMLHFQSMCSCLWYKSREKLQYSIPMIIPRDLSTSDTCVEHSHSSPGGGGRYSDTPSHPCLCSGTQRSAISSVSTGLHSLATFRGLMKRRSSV

flux ratio, lower = inhibition	IC50 [µM]	Compound
inactive		COc1cccc(Cc2n[nH]c(=S)n2C(C)C2CC3CCC2C3)c1 (stereo not given)
inactive		CC(C1CC2CCC1C2)n1c(-c2ccsc2)n[nH]c1=S (stereo not given)
inactive		Cc1cccc(-c2n[nH]c(=S)n2C(C)C2CC3CCC2C3)c1 (stereo not given)
	0.044	CC(C1CCCCC1)n1c(-c2ccco2)n[nH]c1=S (stereo not given)
	0.206	Cc1cccc(C(=O)Nc2cccc(NC(=O)c3ccccc3OCC(C)C)c2)c1
	0.22	CCOc1ccccc1NC(=O)c1cccc(NC(=O)c2ccc(C(F)(F)F)cc2)c1
	0.259	CN(C)c1ccc(C(=O)Nc2cccc(NC(=O)c3ccccc3)c2)cc1
	0.0683	CCOc1ccccc1NC(=O)c1cccc(NC(=O)C2CCCC2)c1
	0.149	Cc1cccc(C(=O)Nc2cccc(NC(=O)c3ccc(Cl)cc3)c2)c1
	0.491	CCOc1cccc(NC(=O)c2cccc(NC(=O)C3CCCC3)c2)c1
	0.0294	O=C(Nc1cccc(NC(=O)c2cccs2)c1)c1ccccc1
	0.015	COc1cccc(-c2n[nH]c(=S)n2C(C)C2CC3CCC2C3)c1OC (stereo not given)
	0.0839	CCOc1ccccc1NC(=O)c1cccc(NC(=O)c2ccccc2Cl)c1
	0.12	O=C(Nc1cccc(NC(=O)c2cccc(Cl)c2)c1)c1ccccc1
	0.00746	CCOc1ccccc1C(=O)Nc1cccc(NC(=O)c2cccc(C)c2)c1
	0.003	Cc1cccc(C(=O)Nc2cccc(NC(=O)c3cccs3)c2)c1
inactive		CC(c1ccco1)n1c(-c2ccoc2)n[nH]c1=S (stereo not given)
	1.45	Cc1cccc(S(=O)(=O)Nc2cccc(NC(=O)c3ccccc3)c2)c1
	0.017	CCOc1ccccc1NC(=O)c1cccc(NC(=O)c2cccc(C)c2)c1
	0.0296	Cc1cccc(C(=O)Nc2cccc(NC(=O)c3cccc(C)c3)c2)c1
	0.082	CC(C1CC2CCC1C2)n1c(-c2cccc(F)c2)n[nH]c1=S (stereo not given)
	0.00967	COc1ccccc1C(=O)Nc1cccc(NC(=O)c2ccccc2OC)c1
	0.039	CCOc1ccccc1NC(=O)c1cccc(NC(=O)c2cccc(Cl)c2)c1
	0.108	CCOc1ccccc1C(=O)Nc1cccc(NC(=O)C2CCCC2)c1
	0.217	CCOc1ccccc1NC(=O)c1cccc(NC(=O)CC2CCCCC2)c1
